Active and inactive are the calls of the source.
Key:
[1] = tested on: Mus musculus; assay: Anticonvulsant activity in Kunming mouse assessed as protection against subcutaneous pentylenetetrazole-induced seizure at 300 mg/kg, ip after 4 hrs; format: functional, organism-based; design: dose 300 mg/kg
Procedure, shortened: (§1)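 Male Kunming mice (20 ± 2.0 g) were given ip doses of 30, 100 or 300 mg/kg in 0.5% methylcellulose, one to four mice per dose. They were then challenged with subcutaneous pentylenetetrazole dissolved in 0.9% saline at 0.5 h and 4.0 h. Protection was the absence of even a threshold seizure (a single clonic spasm lasting at least 5 s). The value is the minimal dose active in half or more of the mice.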

[2] = tested on: Mus musculus; assay: Neurotoxicity in Kunming mouse assessed as minimal motor impairment at 300 mg/kg, ip after 0.5 hrs by rotarod test; format: toxicity, organism-based; design: dose 300 mg/kg, route intraperitoneal; settings: in vivo
Procedure, shortened: (§2)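 Rotorod screen in trained male Kunming mice dosed ip at 30, 100 or 300 mg/kg in 0.5% methylcellulose, read at 0.5 h and 4.0 h. Mice were placed on a knurled rod 1 in. in diameter turning at 6 rpm. Impairment was failure to stay on the rod for at least 1 min in each of four trials. The value is the minimal dose affecting half or more of the mice.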

[3] = tested on: Mus musculus; assay: Anticonvulsant activity in Kunming mouse assessed as protection against subcutaneous pentylenetetrazole-induced seizure at 300 mg/kg, ip after 0.5 hrs; format: functional, organism-based; design: dose 300 mg/kg; procedure, shortened: as §1
[4] = tested on: Mus musculus; assay: Anticonvulsant activity in ip dosed Kunming mouse assessed as protection against maximal electroshock-induced seizure after 0.5 hrs; format: functional; settings: read-out: MED
Procedure, shortened: (§3)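 Male Kunming mice (20 ± 2.0 g) received ip 30, 100 or 300 mg/kg as a suspension in 0.5% methylcellulose, one to four mice per dose. At 0.5 h and 4.0 h, a 60-Hz, 50-mA current was applied for 0.25 s via corneal electrodes. Protection meant no hindlimb tonic extension. The value is the minimal dose protecting half or more of the mice.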

[5] = tested on: Mus musculus; assay: Anticonvulsant activity in Kunming mouse assessed as protection against maximal electroshock-induced seizure at 300 mg/kg, ip after 4 hrs; format: functional, organism-based; design: dose 300 mg/kg; procedure, shortened: as §3
[6] = tested on: Mus musculus; assay: Anticonvulsant activity in Kunming mouse assessed as protection against maximal electroshock-induced seizure at 300 mg/kg, ip after 0.5 hrs; format: functional, organism-based; design: dose 300 mg/kg; procedure, shortened: as §3
[7] = tested on: Mus musculus; assay: Anticonvulsant activity in ip dosed Kunming mouse assessed as protection against maximal electroshock-induced seizure after 4 hrs; format: functional; settings: read-out: MED; procedure, shortened: as §3
[8] = Neurotoxicity in ip dosed Kunming mouse assessed as minimal motor impairment after 0.5 hrs by rotarod test; format: toxicity, organism-based; settings: in vivo
[9] = tested on: Mus musculus; assay: Anticonvulsant activity in ip dosed Kunming mouse assessed as protection against subcutaneous pentylenetetrazole-induced seizure; format: functional
Procedure, shortened: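 Median effective dose in male Kunming mice, groups of 10, given a range of ip doses until at least three points fell between 10–90% seizure protection.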

[10] = tested on: Mus musculus; assay: Anticonvulsant activity in ip dosed Kunming mouse assessed as protection against subcutaneous pentylenetetrazole-induced seizure after 0.5 hrs; format: functional; settings: read-out: MED; procedure, shortened: as §1
[11] = tested on: Mus musculus; assay: Neurotoxicity in Kunming mouse assessed as minimal motor impairment at 300 mg/kg, ip after 4 hrs by rotarod test; format: toxicity, organism-based; design: dose 300 mg/kg, route intraperitoneal; settings: in vivo; procedure, shortened: as §2
[12] = tested on: Mus musculus; assay: Protective index, ratio of TD50 for ip dosed Kunming mouse to ED50 for ip dosed Kunming mouse by maximal electroshock seizure test; format: functional
[13] = tested on: Mus musculus; assay: Protective index, ratio of TD50 for ip dosed Kunming mouse to ED50 for ip dosed Kunming mouse by subcutaneous pentylenetetrazole induced seizure test; format: functional
[14] = tested on: Mus musculus; assay: Anticonvulsant activity in ip dosed Kunming mouse assessed as protection against maximal electroshock-induced seizure; format: functional
[15] = tested on: Mus musculus; assay: Anticonvulsant activity in ip dosed Kunming mouse assessed as protection against subcutaneous pentylenetetrazole-induced seizure after 4 hrs; format: functional; settings: read-out: MED; procedure, shortened: as §1

With `Cc1ccc(N2C(=O)NC3(CC3c3ccc4cccc(OCc5ccccc5)c4n3)C2=O)cc1` (racemic) the Activity [1] was “inactive”, the Activity [2] was “Non-toxic” and the Activity [3] was “inactive”. For the same compound, the minimal effective dose [4] was 100 mg/kg and the Activity [5] was “inactive”.
For `O=C1NC2(CC2c2ccc3cccc(OCc4ccccc4)c3n2)C(=O)N1c1ccc(Br)cc1` (racemic), the Activity [6] was “inactive”, the Activity [1] was “inactive” and the minimal effective dose [7] was 300 mg/kg. For the same compound, the Activity [3] was “inactive” and the MTD at 0.5 h [8] was 100 mg/kg.
For `O=C1NC(=O)C(c2ccccc2)(c2ccccc2)N1` [PHENYTOIN], the Activity [1] was “inactive”, the minimal effective dose [7] was 30 mg/kg and the Activity [3] was “inactive”. For the same compound, the minimal effective dose [4] was 30 mg/kg and the ED50 [9] was over 300 mg/kg.
In the case of `O=C1NC2(CC2c2ccc3cccc(OCc4ccccc4)c3n2)C(=O)N1C1CCCCC1` (racemic), the minimal effective dose [10] is reported as 300 mg/kg, the Activity [1] is reported as “inactive” and the Activity [2] is reported as “Non-toxic”. For the same compound, the minimal effective dose [7] was 300 mg/kg and the minimal effective dose [4] was 300 mg/kg.
With `COc1ccc(N2C(=O)NC3(CC3c3ccc4cccc(OCc5ccccc5)c4n3)C2=O)cc1` (racemic) the Activity [11] was “Non-toxic”, the minimal effective dose [10] was 300 mg/kg and the Activity [1] was “inactive”. For the same compound, the “Ratio TD50/ED50” value [12] was 22.2, the “Ratio TD50/ED50” value [13] was 1.6 and the Activity [2] was “Non-toxic”. For the same compound, the ED50 [14] was 19.5 mg/kg, the minimal effective dose [7] was 100 mg/kg and the minimal effective dose [4] was 30 mg/kg. The TD50 at 0.5 h [8] was 433 mg/kg and the ED50 [9] was 279 mg/kg.
With `O=C1NC2(CC2c2ccc3cccc(OCc4ccccc4)c3n2)C(=O)N1c1ccccc1` (racemic) the Activity [6] was “inactive”, the Activity [1] was “inactive” and the minimal effective dose [7] was 300 mg/kg. The Activity [3] was “inactive” and the MTD at 0.5 h [8] was 300 mg/kg.
With `O=C1NC2(CC2c2ccc3cccc(OCc4ccccc4)c3n2)C(=O)N1c1ccc(C(F)(F)F)cc1` (racemic) the Activity [2] was “Non-toxic”, the minimal effective dose [15] was 300 mg/kg and the minimal effective dose [7] was 300 mg/kg. For the same compound, the Activity [3] was “inactive” and the minimal effective dose [4] was 300 mg/kg.
For `O=C1NC2(CC2c2ccc3cccc(OCc4ccccc4)c3n2)C(=O)N1Cc1ccccc1` (racemic), the Activity [6] was “inactive”, the minimal effective dose [10] was 300 mg/kg and the Activity [1] was “inactive”. The Activity [2] was “Non-toxic” and the minimal effective dose [7] was 300 mg/kg.
With `CCCC(CCC)C(=O)[O-].[Na+]` [VALPROATE SODIUM] the ED50 [9] was 149 mg/kg.
With `O=C1NC(=O)C2(CC2c2ccc3cccc(OCc4ccccc4)c3n2)N1` (racemic) the Activity [11] was “Non-toxic”, the minimal effective dose [10] was 300 mg/kg and the Activity [1] was “inactive”. The minimal effective dose [4] was 300 mg/kg, the MTD at 0.5 h [8] was 300 mg/kg and the Activity [5] was “inactive”.
In the case of `O=C1NC2(CC2c2ccc3cccc(OCc4ccccc4)c3n2)C(=O)N1c1ccc(Cl)cc1` (racemic), the Activity [1] is reported as “inactive”, the Activity [3] is reported as “inactive” and the minimal effective dose [4] is reported as 300 mg/kg. For the same compound, the MTD at 0.5 h [8] was 100 mg/kg and the Activity [5] was “inactive”.
For `O=C1NC2(CC2c2ccc3cccc(OCc4ccccc4)c3n2)C(=O)N1c1ccc(F)cc1` (racemic), the Activity [1] was “inactive”, the Activity [2] was “Non-toxic” and the Activity [3] was “inactive”. The minimal effective dose [4] was 300 mg/kg and the Activity [5] was “inactive”.
With `O=C1NC2(CC2c2ccc3cccc(OCc4ccccc4)c3n2)C(=O)N1c1ccc([N+](=O)[O-])cc1` (racemic) the Activity [6] was “inactive”, the Activity [11] was “Non-toxic” and the minimal effective dose [10] was 300 mg/kg. For the same compound, the Activity [1] was “inactive”, the Activity [2] was “Non-toxic” and the minimal effective dose [7] was 300 mg/kg.
`NC(=O)N1c2ccccc2C=Cc2ccccc21` [CARBAMAZEPINE] gave an ED50 [14] of 8.8 mg/kg and an ED50 [9] of over 100 mg/kg.
For `CN1C(=O)NC2(CC2c2ccc3cccc(OCc4ccccc4)c3n2)C1=O` (racemic), the Activity [2] was “Non-toxic”, the minimal effective dose [15] was 300 mg/kg and the Activity [3] was “inactive”. The minimal effective dose [4] was 100 mg/kg and the Activity [5] was “inactive”.
For `CCC1(c2ccccc2)C(=O)NC(=O)NC1=O` [PHENOBARBITAL], the ED50 [14] was 21.8 mg/kg and the ED50 [9] was 13.2 mg/kg.
For `O=C1NC2(CC2c2ccc3cccc(OCc4ccccc4)c3n2)C(=O)N1c1cc(Cl)cc(Cl)c1` (racemic), the Activity [6] was “inactive”, the Activity [11] was “Non-toxic” and the minimal effective dose [10] was 300 mg/kg. For the same compound, the Activity [1] was “inactive”, the MTD at 0.5 h [8] was 300 mg/kg and the Activity [5] was “inactive”.
With `CCC(CO)N1C(=O)NC2(CC2c2ccc3cccc(OCc4ccccc4)c3n2)C1=O` (racemic) the Activity [11] was “Non-toxic”, the minimal effective dose [10] was 100 mg/kg and the “Ratio TD50/ED50” value [12] was 26.8. For the same compound, the “Ratio TD50/ED50” value [13] was 1.7, the Activity [2] was “Non-toxic” and the ED50 [14] was 8.6 mg/kg. The minimal effective dose [15] was 300 mg/kg, the minimal effective dose [7] was 30 mg/kg and the minimal effective dose [4] was 30 mg/kg. The TD50 at 0.5 h [8] was 365 mg/kg and the ED50 [9] was 212 mg/kg.
With `CCCCN1C(=O)NC2(CC2c2ccc3cccc(OCc4ccccc4)c3n2)C1=O` (racemic) the Activity [11] was “Non-toxic”, the Activity [2] was “Non-toxic” and the minimal effective dose [15] was 300 mg/kg. The Activity [3] was “inactive”, the minimal effective dose [4] was 300 mg/kg and the Activity [5] was “inactive”.
In the case of `CCC1(C)CC(=O)NC1=O` (stereo not drawn) [ETHOSUXIMIDE], the Activity [6] is reported as “inactive”, the Activity [11] is reported as “Non-toxic” and the minimal effective dose [10] is reported as 100 mg/kg. The Activity [2] was “Non-toxic”, the minimal effective dose [15] was 300 mg/kg and the Activity [5] was “inactive”.
In the case of `CC(C)N1C(=O)NC2(CC2c2ccc3cccc(OCc4ccccc4)c3n2)C1=O` (racemic), the Activity [11] is reported as “Non-toxic”, the minimal effective dose [10] is reported as 100 mg/kg and the Activity [1] is reported as “inactive”. The Activity [2] was “Non-toxic”, the minimal effective dose [7] was 100 mg/kg and the minimal effective dose [4] was 300 mg/kg.

From ChEMBL document CHEMBL1932992, “Synthesis and anticonvulsant activity of 1-(8-(benzyloxy)quinolin-2-yl)-6-substituted-4,6-diazaspiro[2,4]heptane-5,7-diones” (Eur J Med Chem, 2012)
